Tests used:
[1] = Displacement of [125I]CCL5 from HCMV US28 receptor; set-up: species or system Human betaherpesvirus 5
Summary of the method: (§1)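 Allosteric inhibition of chemokine binding to US28 was measured by ¹²⁵I-CCL5 radioligand binding. IC50 values (mean and interval) came from competition curves. Single-point data give percent inhibition of CCL5 binding at 10 µM compound. All runs were in triplicate and repeated at least three times.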

[2] = Activity at HCMV US28 receptor assessed as receptor-mediated inositol phosphate response; set-up: species or system Human betaherpesvirus 5
Summary of the method: (§2)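 Compounds were tested against ligand-independent (constitutive) US28-driven inositol phosphate production, measured as InsP accumulation. EC50 values (mean and interval) came from dose–response curves. Single-point data give percent inhibition of constitutive signaling at 10 µM compound. All runs were in triplicate and repeated at least three times.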

Human betaherpesvirus 5 [3] = assay: Activity at HCMV US28 receptor assessed as receptor-mediated inositol phosphate response at 10 uM; summary of the method: as §2
Human betaherpesvirus 5 [4] = assay: Displacement of [125I]CCL5 from HCMV US28 receptor at 10 uM; summary of the method: as §1

Row | SMILES | IC50 [1] [µM] | EC50 [2] [µM] | Activity (Human betaherpesvirus 5 [3]) [%] | Activity (Human betaherpesvirus 5 [4]) [%]
1 | Clc1ccc(CC2Cc3ccccc3C2N2CCCCC2)c(Cl)c1 (stereo not drawn) | 13.4 | 2.6 |  | 
2 | NC1c2ccccc2CCCC1Cc1ccc(Cl)cc1Cl (stereo not drawn) | 11.8 |  | 26 | 
3 | C1=Cc2ccccc2C(OC2CC3CCC(C2)N3C2CCCCC2)c2ccccc21 (stereo not drawn) | 8.3 | 5.8 |  | 
4 | CCN1C2CCC1CC(OC1c3ccccc3CCc3ccccc31)C2 (stereo not drawn) |  |  | 0 | 7
5 | CN1CCN(C2c3ccccc3CC2Cc2ccc(Cl)cc2Cl)CC1 (stereo not drawn) | 8.1 | 12.1 |  | 
6 | CN1[C@@H]2CC[C@H]1C[C@@H](OC1c3ccccc3CCc3ccccc31)C2 |  |  | 0 | 15
7 | CC(C)N1C2CCC1CC(OC1c3ccccc3C=Cc3ccccc31)C2 (stereo not drawn) |  |  | 3 | 13
8 | CC(Cc1ccccc1)NCC=C1c2ccccc2-c2ccccc21 (stereo not drawn) | 7 |  | 42 | 
9 | OCCN1CCN(CCCN2Cc3ccccc3CCc3ccccc32)CC1 | 1.6 |  |  | 
10 | NCC(OC(c1ccccc1)c1ccc(Cl)cc1Cl)c1ccccc1 (stereo not drawn) | 9.2 | 10.2 |  | 
11 | Clc1ccc(CC2Cc3ccccc3C2N2CCN(c3ccccc3)CC2)c(Cl)c1 (stereo not drawn) | > 100 | > 100 |  | 
12 | OC1(c2ccc(Cl)cc2)CCN(C2c3ccccc3CC2Cc2ccc(Cl)cc2Cl)CC1 (stereo not drawn) | 11 | 6 |  | 
13 | OCCCCN1CCN(/C(=C/c2cccc(Cl)c2)c2ccccc2)CC1 |  |  | 0 | 13
14 | CCN1CCC[C@H]1CNC(=O)c1c(OC)ccc(I)c1O [IOLOPRIDE] | 0.3 |  |  | 
15 | OC1(c2ccc(Cl)cc2)CCN(CCCN2Cc3ccccc3CCc3ccccc32)CC1 | 0.7 | 4.7 |  | 
16 | CC(Cc1cccc(C(F)(F)F)c1)NCCc1c2ccccc2nc2ccccc12 (stereo not drawn) | 5.5 |  | 34 | 
17 | NC1c2ccccc2CCC1Cc1ccc(Cl)cc1Cl (stereo not drawn) | 8.5 | 12.6 |  | 
18 | NCC1(c2ccc(Cl)cc2)CCN(CCCN2Cc3ccccc3CCc3ccccc32)CC1 | 1.6 | 7.6 |  | 
19 | OC1(c2ccc(Cl)cc2)CCN(CCCC(c2ccc(F)cc2)c2ccc(F)cc2)CC1 | 3 | 5.2 |  | 
20 | Clc1ccc(C2=CCN(C3c4ccccc4CC3Cc3ccc(Cl)cc3Cl)CC2)cc1 (stereo not drawn) | > 100 | > 100 |  | 
21 | CCCN1C2CCC1CC(OC1c3ccccc3C=Cc3ccccc31)C2 (stereo not drawn) |  |  | 0 | 18
22 | CSc1ccc2c(c1)C(N1CCN(C)CC1)Cc1ccccc1S2 (stereo not drawn) [METITEPINE] | 0.41 | 7.6 |  | 
23 | CC(Cc1ccccc1)NCCC1c2ccccc2CCc2ccccc21 (stereo not drawn) | 3.7 | 5.2 |  | 

Row | SMILES | IC50 [1] [µM] | EC50 [2] [µM] | Activity (Human betaherpesvirus 5 [3]) [%] | Activity (Human betaherpesvirus 5 [4]) [%]
24 | OC1(c2ccc(Cl)cc2)CCN(CCCN(Cc2ccc(Cl)cc2)c2ccccc2)CC1 | 5.7 | 5.5 |  | 
25 | OC1(c2ccc(Cl)cc2)CCN(CCCN(Cc2ccccc2)c2ccc(Cl)cc2)CC1 | 1.8 | 5 |  | 
26 | CN1CCN(C2=Nc3ccccc3Oc3ccc(Cl)cc32)CC1 |  |  | 0 | 13
27 | CN1CCN(C2=Nc3cc(Cl)ccc3Nc3ccccc32)CC1 |  |  | 11 | 47
28 | CC(C)(C)c1ccc(C(OC(CN)c2ccccc2)c2ccccc2)cc1 (stereo not drawn) | 8.2 | 8.4 |  | 
29 | CCc1ccccc1C1(OCCN(C)Cc2cccc(C)c2)CCCCC1C (stereo not drawn) | 12.9 |  | 10 | 
30 | CN1CCN(CCC(=O)N2Cc3ccccc3CCc3ccccc32)CC1 | > 100 |  | 0 | 
31 | N/C(CCN1C2CCC1CC(OC1c3ccccc3CCc3ccccc31)C2)=N\O (stereo not drawn) |  |  | 0 | 0
32 | NC1c2ccccc2CC1Cc1ccccc1 (stereo not drawn) | 80.6 | > 100 |  | 
33 | CN1CCN(CCCN2Cc3ccccc3CCc3ccccc32)CC1 | 4.9 |  | 3 | 
34 | CCN1CCN(C2=Nc3cc(Cl)ccc3Nc3ccccc32)CC1 | 3.8 |  | 16 | 
35 | Cc1ccc(CC2Cc3ccccc3C2N)c(C)c1 (stereo not drawn) | 17.7 | 13.7 |  | 
36 | OC1(c2ccc(Cl)cc2)CCN(CCCN(Cc2ccccc2)c2ccccc2)CC1 | 4.1 | 3 |  | 
37 | NC1c2ccccc2CC1Cc1ccc(Cl)cc1Cl (stereo not drawn) | 9.5 | 11.1 |  | 
38 | CN1CCN(C2=Nc3cc(Cl)ccc3Oc3ccccc32)CC1 |  |  | 22 | 19
39 | NC(CCc1ccc(Cl)c(Cl)c1)c1ccc(Cl)c(Cl)c1 (stereo not drawn) | 7.5 | 11.7 |  | 
40 | COc1ccc(CC2Cc3ccccc3C2N)c(OC)c1 (stereo not drawn) | > 100 | > 100 |  | 
41 | CSc1ccc2c(c1)C(OCCN1CCC(O)(c3ccc(Cl)cc3)CC1)Cc1ccccc1S2 (stereo not drawn) | 12.4 | 7.1 |  | 
42 | CC(=O)Nc1ccc(CC2Cc3ccccc3C2N)cc1 (stereo not drawn) | > 100 | > 100 |  | 
43 | c1ccc(CN2C3CCC2CC(OC2c4ccccc4CCc4ccccc42)C3)cc1 (stereo not drawn) | 10.5 | 8.8 |  | 
44 | N=C(N)NCCN1C2CCC1CC(OC1c3ccccc3CCc3ccccc31)C2 (stereo not drawn) |  |  | 0 | 34
45 | CC(Cc1ccccc1)NCC=C1c2ccccc2CCc2ccccc21 (stereo not drawn) | 4.2 |  | 39 | 
46 | CC(Cc1cccc(C(F)(F)F)c1)NCC=C(c1ccc(F)cc1)c1ccc(F)cc1 (stereo not drawn) |  |  | 38 | 39

Row | SMILES | IC50 [1] [µM] | EC50 [2] [µM] | Activity (Human betaherpesvirus 5 [3]) [%] | Activity (Human betaherpesvirus 5 [4]) [%]
47 | CCN1CCN(C2=Nc3cc(Cl)ccc3Oc3ccccc32)CC1 |  |  | 0 | 38
48 | COc1ccc(CC2Cc3ccccc3C2N)cc1 (stereo not drawn) | > 100 | > 100 |  | 
49 | CCCCCCCCN1C2CCC1CC(OC1c3ccccc3CCc3ccccc31)C2 (stereo not drawn) | 5.6 | 4.9 |  | 
50 | CN1CCN(C2=Nc3ccccc3Sc3ccc(Cl)cc32)CC1 |  |  | 0 | 28
51 | COc1ccccc1CC1Cc2ccccc2C1N (stereo not drawn) | 37.3 | 42.7 |  | 
52 | CN1CCN(/C(=C/c2cccc(Cl)c2)c2ccccc2)CC1 |  |  | 20 | 13
53 | Clc1cccc(/C=C(\c2ccccc2)N2CCN(CCCCc3ccccc3)CC2)c1 |  |  | 18 | 47
54 | c1ccc(CCN2C3CCC2CC(OC2c4ccccc4CCc4ccccc42)C3)cc1 (stereo not drawn) | 11.9 | 4.3 |  | 
55 | N#CC(CCCN1CCC(O)(c2ccc(Cl)cc2)CC1)(c1ccccc1)c1ccccc1 [BERLEX COMPOUND] | 4.9 | 6.3 |  | 
56 | Clc1ccc(CC2Cc3ccccc3C2NCc2ccccc2)c(Cl)c1 (stereo not drawn) | > 100 | > 100 |  | 
57 | OC1(c2ccc(Cl)cc2)CCN(CCOC(c2ccccc2)c2ccccc2)CC1 | 2.1 | 3.5 |  | 
58 | OC1(c2ccc(Cl)cc2)CCCN(CCCN2Cc3ccccc3CCc3ccccc32)C1 (stereo not drawn) | 0.9 | 3.9 |  | 
59 | NC(CCc1ccccc1)c1ccc(Cl)c(Cl)c1 (stereo not drawn) |  |  | 34 | 5
60 | OC1(c2ccc(Cl)cc2)CCN(CCOC(c2ccccc2)c2ccc(F)cc2)CC1 (stereo not drawn) | 2.3 | 4.6 |  | 
61 | C=C[C@H]1CN2CC[C@@H]1C[C@H]2C(OC(=O)c1ccc(C)cc1)c1ccnc2ccccc12 (stereo partly drawn) | 0.3 |  |  | 
62 | COc1ccc(CC2Cc3ccccc3C2N)cc1C (stereo not drawn) | 59.7 | 16.4 |  | 
63 | O=C(CCN1CCN(CCO)CC1)N1Cc2ccccc2CCc2ccccc21 | > 100 |  | 0 | 
64 | CC(Cc1ccc(Cl)cc1)NCCC1=C2C=CC=CC2Sc2ccccc21 (stereo not drawn) | 2.6 |  | 21 | 
65 | CCCCN1CCN(C2=Nc3cc(Cl)ccc3Nc3ccccc32)CC1 | 4.7 |  | 19 | 
66 | CN1CCN(C2=Nc3cc(Cl)ccc3Sc3ccccc32)CC1 |  |  | 0 | 47
67 | CN1CCN(C2Cc3ccccc3Sc3ccc(Cl)cc32)CC1 (stereo not drawn) [CLOROTEPINE] | 4.9 | 12.1 |  | 
68 | CC(Cc1ccccc1)NCCC1c2ccccc2-c2ccccc21 (stereo not drawn) | 5.2 | 10.9 |  | 

— ChEMBL document CHEMBL1158527, “Identification of novel allosteric nonpeptidergic inhibitors of the human cytomegalovirus-encoded chemokine receptor US28” (Bioorg Med Chem, 2010)
